Reference: ChEMBL document CHEMBL3244034, “Semisynthetic cephalosporins. Synthesis and structure-activity relationships of 7-(1-pyrryl)- and 7-(1-indolyl)acetamidocephalosporin derivatives” (1978)
Values after ≈ are worked out from the molar mass of the structure shown. Active and inactive are the calls of the source. The calls are words filed in the database; no cut-off is given here.

These molecules were tested on Staphylococcus aureus (assay: Antibacterial activity against benzylpenicillin-resistant Staphylococcus aureus after 17 hrs by serial two fold dilution method).
Format: functional
In short: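 Agar dilution MIC. Compound was serially diluted twofold in Mueller-Hinton agar. The surface was inoculated with a diluted 18-24-h broth culture […]. Plates were incubated 17 h at 37 °C. MIC was taken as the lowest concentration giving complete or virtually complete inhibition of visible growth.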
With `Cc1nnc(SCC2=C(C(=O)O)N3C(=O)[C@@H](NC(=O)Cn4cccc4)[C@H]3SC2)s1` the MIC was 0.8 µg/mL (≈ 1.77 µM).
For `Cc1nnc(SCC2=C(C(=O)O)N3C(=O)[C@@H](NC(=O)Cn4cnnn4)[C@H]3SC2)s1` [CEFAZOLIN], the MIC was 0.4 µg/mL (≈ 0.88 µM).

These molecules were tested on Staphylococcus aureus (assay: Antibacterial activity against Staphylococcus aureus after 17 hrs by serial two fold dilution method).
Format: functional
In short: (§1)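 Agar dilution MIC: compound serially diluted twofold in Mueller-Hinton agar. Plate surfaces were inoculated with a suitably diluted 18-24-h broth culture and incubated 17 h at 37 °C. MIC was read as the lowest concentration giving complete or virtually complete inhibition of visible growth.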
Molecule `Cc1nnc(SCC2=C(C(=O)O)N3C(=O)[C@@H](NC(=O)Cn4cccc4)[C@H]3SC2)s1` has an MIC of 0.2 µg/mL (≈ 0.443 µM).
`Cc1nnc(SCC2=C(C(=O)O)N3C(=O)[C@@H](NC(=O)Cn4cnnn4)[C@H]3SC2)s1` [CEFAZOLIN] gave an MIC of 0.2 µg/mL (≈ 0.44 µM).

These molecules were tested on Staphylococcus epidermidis (assay: Antibacterial activity against Staphylococcus epidermidis after 17 hrs by serial two fold dilution method).
Format: functional
In short: as §1
With `Cc1nnc(SCC2=C(C(=O)O)N3C(=O)[C@@H](NC(=O)Cn4cccc4)[C@H]3SC2)s1` the MIC was 0.8 µg/mL (≈ 1.77 µM).
`Cc1nnc(SCC2=C(C(=O)O)N3C(=O)[C@@H](NC(=O)Cn4cnnn4)[C@H]3SC2)s1` [CEFAZOLIN] gave an MIC of 0.8 µg/mL (≈ 1.76 µM).

These molecules were tested on Enterococcus faecalis (assay: Antibacterial activity against Staphylococcus faecalis after 17 hrs by serial two fold dilution method).
Format: functional
In short: as §1
In the case of `Cc1nnc(SCC2=C(C(=O)O)N3C(=O)[C@@H](NC(=O)Cn4cccc4)[C@H]3SC2)s1`, the MIC is reported as > 100 µg/mL.
For `Cc1nnc(SCC2=C(C(=O)O)N3C(=O)[C@@H](NC(=O)Cn4cnnn4)[C@H]3SC2)s1` [CEFAZOLIN], the MIC was > 100 µg/mL.

The molecules below were run on Streptococcus pneumoniae (assay: Antibacterial activity against Streptococcus pneumoniae after 17 hrs by serial two fold dilution method).
Format: functional
In short: as §1
Molecule `Cc1nnc(SCC2=C(C(=O)O)N3C(=O)[C@@H](NC(=O)Cn4cccc4)[C@H]3SC2)s1` has an MIC of 0.1 µg/mL (≈ 0.221 µM).
With `Cc1nnc(SCC2=C(C(=O)O)N3C(=O)[C@@H](NC(=O)Cn4cnnn4)[C@H]3SC2)s1` [CEFAZOLIN] the MIC was 0.1 µg/mL (≈ 0.22 µM).

What follows are molecules tested on Streptococcus pyogenes (assay: Antibacterial activity against Streptococcus pyogenes after 17 hrs by serial two fold dilution method).
Format: functional
In short: as §1
Molecule `Cc1nnc(SCC2=C(C(=O)O)N3C(=O)[C@@H](NC(=O)Cn4cccc4)[C@H]3SC2)s1` has an MIC of 0.1 µg/mL (≈ 0.221 µM).
For `Cc1nnc(SCC2=C(C(=O)O)N3C(=O)[C@@H](NC(=O)Cn4cnnn4)[C@H]3SC2)s1` [CEFAZOLIN], the MIC was 0.1 µg/mL (≈ 0.22 µM).

Each molecule was assayed on Klebsiella aerogenes (assay: Antibacterial activity against Enterobacter aerogenes after 17 hrs by serial two fold dilution method).
Format: functional
`Cc1nnc(SCC2=C(C(=O)O)N3C(=O)[C@@H](NC(=O)Cn4cccc4)[C@H]3SC2)s1` was tested, and the MIC was 100 µg/mL (≈ 221 µM).
With `Cc1nnc(SCC2=C(C(=O)O)N3C(=O)[C@@H](NC(=O)Cn4cnnn4)[C@H]3SC2)s1` [CEFAZOLIN] the MIC was > 50 µg/mL.

These molecules were tested on Enterobacter cloacae (assay: Antibacterial activity against Enterobacter cloacae after 17 hrs by serial two fold dilution method).
Format: functional
Work on `Cc1nnc(SCC2=C(C(=O)O)N3C(=O)[C@@H](NC(=O)Cn4cccc4)[C@H]3SC2)s1` yielded an MIC of 100 µg/mL (≈ 221 µM).

These molecules were tested on Escherichia coli (assay: Antibacterial activity against Escherichia coli after 17 hrs by serial two fold dilution method).
Format: functional
In short: as §1
With `Cc1nnc(SCC2=C(C(=O)O)N3C(=O)[C@@H](NC(=O)Cn4cccc4)[C@H]3SC2)s1` the MIC was 12.5 µg/mL (≈ 27.7 µM).
`Cc1nnc(SCC2=C(C(=O)O)N3C(=O)[C@@H](NC(=O)Cn4cnnn4)[C@H]3SC2)s1` [CEFAZOLIN] gave an MIC of 0.8 µg/mL (≈ 1.76 µM).

What follows are molecules tested on Klebsiella pneumoniae (assay: Antibacterial activity against Klebsiella pneumoniae after 17 hrs by serial two fold dilution method).
Format: functional
In short: as §1
`Cc1nnc(SCC2=C(C(=O)O)N3C(=O)[C@@H](NC(=O)Cn4cccc4)[C@H]3SC2)s1` was tested, and the MIC was 6.2 µg/mL (≈ 13.7 µM).
Molecule `Cc1nnc(SCC2=C(C(=O)O)N3C(=O)[C@@H](NC(=O)Cn4cnnn4)[C@H]3SC2)s1` [CEFAZOLIN] has an MIC of 1.6 µg/mL (≈ 3.52 µM).

What follows are molecules tested on Proteus mirabilis (assay: Antibacterial activity against Proteus mirabilis after 17 hrs by serial two fold dilution method).
Format: functional
In short: as §1
`Cc1nnc(SCC2=C(C(=O)O)N3C(=O)[C@@H](NC(=O)Cn4cccc4)[C@H]3SC2)s1` was tested, and the MIC was 25 µg/mL (≈ 55.4 µM).
For `Cc1nnc(SCC2=C(C(=O)O)N3C(=O)[C@@H](NC(=O)Cn4cnnn4)[C@H]3SC2)s1` [CEFAZOLIN], the MIC was 6.2 µg/mL (≈ 13.6 µM).

These molecules were tested on Proteus vulgaris (assay: Antibacterial activity against Proteus vulgaris after 17 hrs by serial two fold dilution method).
Format: functional
In short: as §1
In the case of `Cc1nnc(SCC2=C(C(=O)O)N3C(=O)[C@@H](NC(=O)Cn4cccc4)[C@H]3SC2)s1`, the MIC is reported as > 100 µg/mL.
In the case of `Cc1nnc(SCC2=C(C(=O)O)N3C(=O)[C@@H](NC(=O)Cn4cnnn4)[C@H]3SC2)s1` [CEFAZOLIN], the MIC is reported as > 100 µg/mL.

Each molecule was assayed on Providencia stuartii (assay: Antibacterial activity against Providencia stuartii after 17 hrs by serial two fold dilution method).
Format: functional
In short: as §1
Work on `Cc1nnc(SCC2=C(C(=O)O)N3C(=O)[C@@H](NC(=O)Cn4cccc4)[C@H]3SC2)s1` yielded an MIC of 25 µg/mL (≈ 55.4 µM).
`Cc1nnc(SCC2=C(C(=O)O)N3C(=O)[C@@H](NC(=O)Cn4cnnn4)[C@H]3SC2)s1` [CEFAZOLIN] was tested, and the MIC was > 50 µg/mL.

Each molecule was assayed on Pseudomonas aeruginosa (assay: Antibacterial activity against Pseudomonas aeruginosa after 17 hrs by serial two fold dilution method).
Format: functional
In short: as §1
For `Cc1nnc(SCC2=C(C(=O)O)N3C(=O)[C@@H](NC(=O)Cn4cccc4)[C@H]3SC2)s1`, the MIC was > 100 µg/mL.
With `Cc1nnc(SCC2=C(C(=O)O)N3C(=O)[C@@H](NC(=O)Cn4cnnn4)[C@H]3SC2)s1` [CEFAZOLIN] the MIC was > 100 µg/mL.

What follows are molecules tested on Salmonella (assay: Antibacterial activity against Salmonella schottmuelleri after 17 hrs by serial two fold dilution method).
Format: functional
In short: as §1
For `Cc1nnc(SCC2=C(C(=O)O)N3C(=O)[C@@H](NC(=O)Cn4cccc4)[C@H]3SC2)s1`, the MIC was 6.2 µg/mL (≈ 13.7 µM).
`Cc1nnc(SCC2=C(C(=O)O)N3C(=O)[C@@H](NC(=O)Cn4cnnn4)[C@H]3SC2)s1` [CEFAZOLIN] gave an MIC of 1.6 µg/mL (≈ 3.52 µM).

Each molecule was assayed on Staphylococcus aureus (assay: Antibacterial activity against benzylpenicillin-resistant Staphylococcus aureus infected in sc dosed CD1 mouse assessed as host survival administered 1 and 4 hrs after infection measured on day 4).
Format: functional
In short: (§2)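 Male albino CD-1 mice, 20 (± 1) g, infected intraperitoneally with a bacterial suspension giving uniformly lethal infection. Groups of ten mice were treated subcutaneously with antibiotic at 1 and 4 h post-infection. Survival over 4 days was recorded.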
For `Cc1nnc(SCC2=C(C(=O)O)N3C(=O)[C@@H](NC(=O)Cn4cnnn4)[C@H]3SC2)s1` [CEFAZOLIN], the ED50 was 22 mg/kg.

Each molecule was assayed on Escherichia coli (assay: Antibacterial activity against Escherichia coli infected in sc dosed CD1 mouse assessed as host survival administered 1 and 4 hrs after infection measured on day 4).
Format: functional
In short: as §2
`Cc1nnc(SCC2=C(C(=O)O)N3C(=O)[C@@H](NC(=O)Cn4cnnn4)[C@H]3SC2)s1` [CEFAZOLIN] was tested, and the ED50 was 0.6 mg/kg.

What follows are molecules tested on Klebsiella pneumoniae (assay: Antibacterial activity against Klebsiella pneumoniae infected in sc dosed CD1 mouse assessed as host survival administered 1 and 4 hrs after infection measured on day 4).
Format: functional
In short: as §2
`Cc1nnc(SCC2=C(C(=O)O)N3C(=O)[C@@H](NC(=O)Cn4cnnn4)[C@H]3SC2)s1` [CEFAZOLIN] showed an ED50 of 42 mg/kg.

The molecules below were run on Proteus mirabilis (assay: Antibacterial activity against Proteus mirabilis infected in sc dosed CD1 mouse assessed as host survival administered 1 and 4 hrs after infection measured on day 4).
Format: functional
In short: as §2
Work on `Cc1nnc(SCC2=C(C(=O)O)N3C(=O)[C@@H](NC(=O)Cn4cnnn4)[C@H]3SC2)s1` [CEFAZOLIN] yielded an ED50 of 79 mg/kg.

The molecules below were run on Salmonella (assay: Antibacterial activity against Salmonella schottmuelleri infected in sc dosed CD1 mouse assessed as host survival administered 1 and 4 hrs after infection measured on day 4).
Format: functional
In short: as §2
`Cc1nnc(SCC2=C(C(=O)O)N3C(=O)[C@@H](NC(=O)Cn4cnnn4)[C@H]3SC2)s1` [CEFAZOLIN] was tested, and the ED50 was 2.2 mg/kg.

The molecules below were run on Neisseria gonorrhoeae (assay: Antibacterial activity against Neisseria gonorrhoeae after 17 hrs by serial two fold dilution method).
Format: functional, organism-based
In the case of `Cc1nnc(SCC2=C(C(=O)O)N3C(=O)[C@@H](NC(=O)Cn4cnnn4)[C@H]3SC2)s1` [CEFAZOLIN], the Activity is reported as “inactive”.

These molecules were tested on Haemophilus influenzae (assay: Antibacterial activity against Haemophilus influenzae after 17 hrs by serial two fold dilution method).
Format: functional, organism-based
`Cc1nnc(SCC2=C(C(=O)O)N3C(=O)[C@@H](NC(=O)Cn4cnnn4)[C@H]3SC2)s1` [CEFAZOLIN] was tested, and the Activity was “inactive”.

What follows are molecules tested on Bacteroides fragilis (assay: Antibacterial activity against Bacteroides fragilis after 17 hrs by serial two fold dilution method).
Format: functional, organism-based
`Cc1nnc(SCC2=C(C(=O)O)N3C(=O)[C@@H](NC(=O)Cn4cnnn4)[C@H]3SC2)s1` [CEFAZOLIN] was tested, and the Activity was “inactive”.

What follows are molecules tested on Fusobacterium varium (assay: Antibacterial activity against Fusobacterium varium after 17 hrs by serial two fold dilution method).
Format: functional, organism-based
With `Cc1nnc(SCC2=C(C(=O)O)N3C(=O)[C@@H](NC(=O)Cn4cnnn4)[C@H]3SC2)s1` [CEFAZOLIN] the Activity was “inactive”.

What follows are molecules tested on Streptococcus pyogenes (assay: Antibacterial activity against Streptococcus pyogenes infected in po dosed CD1 mouse assessed as host survival administered 1 and 4 hrs after infection measured on day 4).
Format: functional
Molecule `Cc1nnc(SCC2=C(C(=O)O)N3C(=O)[C@@H](NC(=O)Cn4cnnn4)[C@H]3SC2)s1` [CEFAZOLIN] has an ED50 of 1.8 mg/kg.
